The structures appear in SMILES notation.

The values that follow come from ChEMBL document CHEMBL1148335, “Design and synthesis of potent inhibitors of the malaria aspartyl proteases plasmepsin I and II. Use of solid-phase synthesis to explore novel statine motifs” (J Med Chem, 2004).

One assay addresses Plasmepsin II (Plasmodium falciparum, UniProt P46925). Description: In vitro inhibition of aspartic protease plasmepsin (Plm) II of Plasmodium falciparum. In outline: (§1)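 Fluorogenic DABCYL-Glu-Arg-Nle-Phe-Leu-Ser-Phe-Pro-EDANS substrate at 3 µM in 100 mM sodium acetate pH 4.5, 10% glycerol, 0.01% Tween 20. Inhibitors were serially diluted in DMSO and added just before substrate, at 1% final DMSO. Fluorescence increase was read over a linear 10 min. IC50 came from a competitive Langmuir fit, and Ki = IC50/(1+[S]/Km), with Km from Michaelis-Menten.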

Another assay deals with Plasmepsin I (Plasmodium falciparum, UniProt P39898). Description: In vitro inhibition of aspartic protease plasmepsin-1 (Plm) of Plasmodium falciparum. In outline: as §1
The next assay concerns the target Cathepsin D (Homo sapiens, UniProt P07339). Description: In vitro inhibition of human liver cathepsin D. An outline of the steps: as §1
Assay [1] relates to Plasmodium falciparum. Description: Growth inhibition of Plasmodium falciparum infected human erythrocytes at 5 uM. Type of assay: functional. An outline of the steps:
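P. falciparum clone 3D7 was used as a highly synchronous early-trophozoite culture at ~1% haematocrit and 1% parasitaemia, with [3H]hypoxanthine at 10 µCi/ml. Compound was added at 1–5 µM final, with DMSO at most 1% v/v. Cultures grew 37 °C, 30 h, to schizonts, then were harvested onto filters for β-counting. Radioactivity was expressed relative to DMSO-only wells, from four independent experiments.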

Assay [2] has as its system Plasmodium falciparum. Description: Growth inhibition of Plasmodium falciparum infected human erythrocytes at 20 uM. The format is functional.

Chain of Plasmepsin I (P39898 whole entry): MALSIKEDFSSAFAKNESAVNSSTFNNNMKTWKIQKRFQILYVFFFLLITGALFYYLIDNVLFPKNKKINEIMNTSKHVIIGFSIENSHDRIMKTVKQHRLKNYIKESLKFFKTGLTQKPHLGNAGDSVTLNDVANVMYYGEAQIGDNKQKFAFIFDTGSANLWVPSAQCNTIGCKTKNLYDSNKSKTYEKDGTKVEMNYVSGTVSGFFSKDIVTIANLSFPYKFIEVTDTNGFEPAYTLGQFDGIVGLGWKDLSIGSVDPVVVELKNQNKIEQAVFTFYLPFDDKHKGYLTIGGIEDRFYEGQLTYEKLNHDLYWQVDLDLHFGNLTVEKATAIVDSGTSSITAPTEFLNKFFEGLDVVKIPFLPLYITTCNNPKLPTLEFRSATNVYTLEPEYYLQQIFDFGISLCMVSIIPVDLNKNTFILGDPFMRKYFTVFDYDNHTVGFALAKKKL
Chain of Cathepsin D (P07339 65-162 limits assumed): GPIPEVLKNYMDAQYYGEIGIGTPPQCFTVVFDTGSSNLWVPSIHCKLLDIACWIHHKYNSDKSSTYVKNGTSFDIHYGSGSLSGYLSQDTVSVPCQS
Chain of Cathepsin D (P07339 169-412 limits assumed): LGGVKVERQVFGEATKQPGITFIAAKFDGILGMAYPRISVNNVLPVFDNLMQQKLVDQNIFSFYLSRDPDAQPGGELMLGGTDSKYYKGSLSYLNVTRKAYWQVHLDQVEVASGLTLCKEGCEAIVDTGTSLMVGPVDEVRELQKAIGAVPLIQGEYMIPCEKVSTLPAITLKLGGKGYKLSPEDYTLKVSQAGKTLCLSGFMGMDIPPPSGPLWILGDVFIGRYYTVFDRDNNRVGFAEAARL
Chain of Plasmepsin II (P46925 whole entry): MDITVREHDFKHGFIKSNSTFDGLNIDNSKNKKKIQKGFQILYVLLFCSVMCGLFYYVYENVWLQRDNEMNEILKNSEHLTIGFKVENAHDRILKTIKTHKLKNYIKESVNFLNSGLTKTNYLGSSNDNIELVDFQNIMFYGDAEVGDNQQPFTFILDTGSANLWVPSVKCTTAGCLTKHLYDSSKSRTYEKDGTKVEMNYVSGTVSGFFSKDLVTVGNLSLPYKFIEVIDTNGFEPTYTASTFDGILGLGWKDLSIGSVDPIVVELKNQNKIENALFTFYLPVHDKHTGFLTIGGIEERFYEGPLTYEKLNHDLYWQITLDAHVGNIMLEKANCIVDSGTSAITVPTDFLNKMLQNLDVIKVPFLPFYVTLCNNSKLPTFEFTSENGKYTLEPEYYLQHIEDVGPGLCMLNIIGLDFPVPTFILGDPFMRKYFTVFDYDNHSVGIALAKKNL

In the case of `O=C(C[C@H](O)[C@H](COCc1ccc(Br)cc1)NC(=O)c1c(F)cc(F)cc1F)NC1CCCCC1`, the values for the Ki at Plasmepsin II, on Plasmepsin I and at Cathepsin D were 230 nM, 822 nM and more than 5900 nM, respectively.
The matching figures for `CC(C)C[C@H](NC(=O)[C@H](C)NC(=O)C[C@H](O)[C@H](COCc1ccc(Br)cc1)NC(=O)c1ccc(Cl)c(Cl)c1)C(N)=O`: 91 nM, 32 nM and 1810 nM.
`CC(C)C[C@H](NC(=O)[C@H](C)NC(=O)C[C@H](O)[C@H](COCc1ccc(Br)cc1)NC(=O)C(c1ccccc1)c1ccccc1)C(N)=O`: the values for the Ki on Plasmepsin II, at Plasmepsin I and at Cathepsin D were 139 nM, 57 nM and 52 nM, respectively. Besides, at 5 µM the inhibition in the assay with Plasmodium falciparum [1] was 10%.
Consider `CC(C)[C@H](NC(=O)c1ccccn1)C(=O)N[C@@H](COCc1ccc(Br)cc1)[C@@H](O)CC(=O)NCc1ccccc1`, for which the Ki stood at 41 nM on Plasmepsin II, 3.9 nM at Plasmepsin I and 586 nM at Cathepsin D.
For `CC(C)C[C@H](NC(=O)[C@H](C)NC(=O)C[C@H](O)[C@H](COCc1ccc(Br)cc1)NC(=O)[C@@H](NC(=O)c1ccccn1)C(C)C)C(N)=O` the same measures were 2.2 nM, 0.5 nM and 4.9 nM.
Consider `CC(C)C[C@H](NC(=O)[C@H](C)NC(=O)C[C@H](O)[C@H](COCc1ccc(Br)cc1)NC(=O)Cc1cccs1)C(N)=O`, for which the Ki on Plasmepsin II turned out to be 348 nM; on Plasmepsin I, 24 nM; on Cathepsin D, 35 nM.
`CC(C)C[C@H](NC(=O)[C@H](C)NC(=O)C[C@H](O)[C@H](Cc1ccccc1)NC(=O)[C@@H](NC(=O)c1ccccn1)C(C)C)C(N)=O` displayed an inhibition at 20 µM in the assay on Plasmodium falciparum [2] of 54%.
On to `CC(C)C[C@H](NC(=O)[C@H](C)NC(=O)C[C@H](O)[C@H](COCc1ccc(Br)cc1)NC(=O)c1c(F)cc(F)cc1F)C(N)=O`, for which the figures for the Ki on Plasmepsin II, on Plasmepsin I and on Cathepsin D were 10 nM, 3.4 nM and more than 4000 nM, respectively.
For `CC(C)C[C@H](NC(=O)[C@H](C)NC(=O)C[C@H](O)[C@H](COCc1ccc(Br)cc1)NC(=O)c1ccc2c(c1)OCO2)C(N)=O` the same measures were 131 nM, 29 nM and more than 5900 nM.
For the compound `CCCCNC(=O)C[C@H](O)[C@H](COCc1ccc(Br)cc1)NC(=O)[C@@H](NC(=O)c1ccccn1)C(C)C`, the Ki was 68 nM on Plasmepsin II, 8.1 nM at Plasmepsin I and 473 nM on Cathepsin D.
For the compound `CC(C)[C@H](NC(=O)c1ccccn1)C(=O)N[C@@H](COCc1ccc(Br)cc1)[C@@H](O)CC(=O)NCCCc1ccccc1`, the results for the Ki on Plasmepsin II, at Plasmepsin I and at Cathepsin D were 30 nM, 5.4 nM and 459 nM, respectively.
Consider `CC(C)C[C@H](NC(=O)[C@H](C)NC(=O)C[C@H](O)[C@H](COCc1ccc(Br)cc1)NC(=O)CC(c1ccccc1)c1ccccc1)C(N)=O`, for which the Ki on Plasmepsin II came to 284 nM; at Plasmepsin I it was 40 nM; at Cathepsin D, 100 nM.
`CC(C)[C@H](NC(=O)c1ccccn1)C(=O)N[C@@H](COCc1ccc(Br)cc1)[C@@H](O)CC(=O)NCCNc1ccccc1`: the Ki at Plasmepsin II came out at 74 nM; on Plasmepsin I, 8.9 nM; on Cathepsin D, 265 nM. Besides, in the assay on Plasmodium falciparum [1], the inhibition at 5 µM stood at 25%.
For `CC(C)C[C@H](NC(=O)[C@H](C)NC(=O)C[C@H](O)[C@H](CCc1ccccc1)NC(=O)[C@@H](NC(=O)c1ccccn1)C(C)C)C(N)=O` the same measures were 46 nM, 27 nM, 980 nM and 41%.
For `CC(C)C[C@H](NC(=O)[C@H](C)NC(=O)C[C@H](O)[C@H](COCc1ccc(Br)cc1)NC(=O)[C@@H]1Cc2ccccc2N1)C(N)=O` the same measures were 144 nM, 59 nM, 322 nM and 16%.
Turning to `CC(C)[C@H](NC(=O)c1ccccn1)C(=O)N[C@@H](COCc1ccc(Br)cc1)[C@@H](O)CC(=O)NCc1ccc(C#N)cc1`, the Ki on Plasmepsin II was 256 nM; on Plasmepsin I, 53 nM; at Cathepsin D, 623 nM.
Consider `COc1cccc(CCNC(=O)C[C@H](O)[C@H](COCc2ccc(Br)cc2)NC(=O)c2c(F)cc(F)cc2F)c1`, for which the inhibitory constant (Ki) was 390 nM on Plasmepsin II, 619 nM on Plasmepsin I and more than 5900 nM at Cathepsin D.
As to `CC(C)C[C@H](NC(=O)[C@H](C)NC(=O)C[C@H](O)[C@H](COCc1ccc(Br)cc1)NC(=O)[C@H](NC(=O)c1ccccn1)C(C)C)C(N)=O`, the Ki amounted to 15 nM on Plasmepsin II, 6.4 nM on Plasmepsin I and 41 nM on Cathepsin D. In addition, the inhibition at 5 µM in the assay with Plasmodium falciparum [1] turned out to be 50%.
Consider `COCCCNC(=O)C[C@H](O)[C@H](COCc1ccc(Br)cc1)NC(=O)[C@@H](NC(=O)c1ccccn1)C(C)C`, for which the Ki is 248 nM at Plasmepsin II, 49 nM at Plasmepsin I and more than 4000 nM at Cathepsin D.
On to `COc1cccc(CCNC(=O)C[C@H](O)[C@H](COCc2ccc(Br)cc2)NC(=O)[C@@H](NC(=O)c2ccccn2)C(C)C)c1`, for which the Ki amounted to 29 nM on Plasmepsin II, 6.7 nM on Plasmepsin I and 140 nM at Cathepsin D. Also, the inhibition at 5 µM in the assay on Plasmodium falciparum [1] came to 25%.
As to `CC(C)C[C@H](NC(=O)[C@H](C)NC(=O)C[C@H](O)[C@H](COCc1ccccc1)NC(=O)[C@@H](NC(=O)c1ccccn1)C(C)C)C(N)=O`, the Ki on Plasmepsin II was determined as 11 nM; at Plasmepsin I, 5.4 nM; on Cathepsin D it was 41 nM. The compound also gave an inhibition at 5 µM in the assay on Plasmodium falciparum [1] of 37%.
Consider `CC(C)[C@H](NC(=O)c1ccccn1)C(=O)N[C@@H](COCc1ccc(Br)cc1)[C@@H](O)CC(=O)NC1CCCCC1`, for which the inhibition constant Ki on Plasmepsin II came out at 25 nM; on Plasmepsin I it was 4.1 nM; on Cathepsin D it was 217 nM. Further, at 5 µM the inhibition in the assay on Plasmodium falciparum [1] was 21%.

In general, Ki refers to the dissociation constant of the complex between target and ligand, obtained from inhibition or displacement. Low readings indicate a stronger hold on the target, high ones a looser hold on the target. One may read the inhibition as the relative decrease from the control value, in per cent. Read a high inhibition as a strong effect.
